# Rows were chosen to be rich in hits. Some 2.5% of all compounds tested hit in one or more screens of this group.
# TRPC4 PAM: allosteric potentiators of mouse TRPC4 channel | HEK293 TRPC4beta/mu-opioid, DAMGO EC20, Fluo-4 Ca2+ flux; hits give high values | Q9QUQ5 | 0.42% of 310,000 active | B-score at 10 µM;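 active means B-score of calcium response area above 5 SD of library B-scores, with initial fluorescence ratio within 5 SD of library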
# Target sequence (Q9QUQ5 whole entry, looked up): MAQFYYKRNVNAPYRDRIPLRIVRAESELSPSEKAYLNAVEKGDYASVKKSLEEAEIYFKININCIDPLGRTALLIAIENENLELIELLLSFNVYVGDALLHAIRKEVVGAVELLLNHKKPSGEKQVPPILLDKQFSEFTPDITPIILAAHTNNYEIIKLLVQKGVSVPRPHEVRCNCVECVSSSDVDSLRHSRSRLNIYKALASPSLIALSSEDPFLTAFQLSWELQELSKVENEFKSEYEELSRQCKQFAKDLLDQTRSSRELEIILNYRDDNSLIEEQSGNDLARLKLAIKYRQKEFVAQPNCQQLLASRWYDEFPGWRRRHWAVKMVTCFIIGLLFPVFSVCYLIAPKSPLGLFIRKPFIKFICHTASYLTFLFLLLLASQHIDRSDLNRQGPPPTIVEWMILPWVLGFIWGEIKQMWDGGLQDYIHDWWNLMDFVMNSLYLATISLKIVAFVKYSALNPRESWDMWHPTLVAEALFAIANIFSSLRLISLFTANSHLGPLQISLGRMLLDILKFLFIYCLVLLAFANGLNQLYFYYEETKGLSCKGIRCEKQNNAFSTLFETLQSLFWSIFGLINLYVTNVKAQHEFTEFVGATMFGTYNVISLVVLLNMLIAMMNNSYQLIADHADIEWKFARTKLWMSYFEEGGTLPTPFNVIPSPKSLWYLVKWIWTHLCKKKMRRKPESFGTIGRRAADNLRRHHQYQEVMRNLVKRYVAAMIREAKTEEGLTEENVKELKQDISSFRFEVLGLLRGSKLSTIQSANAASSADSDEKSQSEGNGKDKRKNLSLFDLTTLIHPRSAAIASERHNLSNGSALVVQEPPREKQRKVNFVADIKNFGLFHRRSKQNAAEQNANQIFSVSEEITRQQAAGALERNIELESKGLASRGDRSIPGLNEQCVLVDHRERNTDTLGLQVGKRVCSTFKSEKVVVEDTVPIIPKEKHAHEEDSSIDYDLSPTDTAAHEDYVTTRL
# TRPC6 inhibitor: inhibitors of mouse TRPC6 channel | Q61143 | HEK293-TRPC6, membrane potential dye, ACh-evoked depolarization; hits give low values | B-score at 10 µM | 1.1% of 310,000 active;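 active means B-score under library mean minus 3 SD, initial fluorescence not abnormally high, positive integrated signal ratio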;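 further: B-score derived from integrated fluorescence ratio over the kinetic read; more negative B-score means stronger inhibition of depolarization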
# TRPC6 act: activators of mouse TRPC6 channel; Q61143; HEK293-TRPC6 membrane potential dye fluorescence; hits give high values; B-score at 10 µM; 0.13% of 310,000 active; AID 2550;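 active means B-score of the integrated fluorescence ratio above library mean plus 3 SD, and starting fluorescence ratio within library mean plus 5 SD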;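 further: higher score means more depolarization so channel activation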
# TRPC4 inh: TRPC4 (mouse) channel inhibition | 0.39% of 300,000 active | Q9QUQ5 | B-score at 10 µM | HEK293 TRPC4beta/mu-opioid, DAMGO-evoked Fluo4 calcium flux; hits give low values;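 active means B-score over 3 SD under the library average, no early fluorescence shift, positive overall ratio signal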
#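 Material: HEK293 cells with stable TRPC4beta plus mu-opioid receptor expression / Probe or stimulus: DAMGO in two steps, submaximal then maximal / Compound: single concentration per test compound / Technique: kinetic Fluo4 fluorescence imaging of calcium influx / Read-out: per-well B score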
# Platelet DG rel: platelet dense granule release activity. human platelet-rich plasma, SFLLRN dense granule ATP release, luminescence. 0.22% of 300,000 active. inhibition, %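 (compounds screened at 7.5 µM in platelet-rich plasma)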. AID 1663;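 active means mean replicate score, as percent of positive control, at or above 50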
# TRPC4 act: activators of mouse TRPC4 channel. HEK293 TRPC4beta/mu-opioid, Fluo4 calcium fluorescence; hits give high values. B-score at 10 µM. 0.49% of 310,000 active. AID 2237;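 active means B-score above 5 SD of library B-scores, and initial fluorescence ratio not above library mean plus 5 SD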;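 further: positive B-score marks a calcium rise read as TRPC4 activation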
#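 Technique: kinetic Fluo4 calcium fluorescence; Test system: TRPC4beta and mu-opioid receptor HEK293 stable cells; Measure: B-scored integrated calcium fluorescence ratio; Benchmarks: low control buffer alone, high control maximal DAMGO; Schedule: 45 min room-temperature Fluo4 loading, 110 s read.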
# TRPC4 sel inh 2: mouse TRPC4 off-target activity of TRPC6 inhibitors, second screen; inhibition, % at 10 µM; AID 2776; 42% of 920 active; shares compounds with TRPC6 inhibitor; HEK293 TRPC4/MOR, membrane potential dye fluorescence; channel activated by saturating DAMGO dose;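 active means compounds whose fluorescence signal differed from control wells by over 3 SD, either direction, in both duplicate plates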
# TRPC4 spec: selectivity of TRPC6 inhibitors: effect on mouse TRPC4; shares compounds with TRPC6 inhibitor; HEK293 TRPC4/mu-opioid, membrane potential fluorescence; activity change, negative = inhibition, % at 10 µM; 61% of 920 active;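 active means rise or fall in signal beyond 3 SD of buffer-only wells in both replicate plates, either sign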;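 further: integrated kinetic ratio of fluorescence range over baseline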
# HEK293 MPD ctr 2-1: second counter-screen for TRPC6 inhibitors: parental HEK293 cells; shares compounds with TRPC6 inhibitor; parental HEK293 membrane potential dye fluorescence; maximal acetylcholine challenge after compound addition; signal change vs control, % at 10 µM; 31% of 920 active;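 active means membrane potential signal moving either way by over 3 SD of the maximum-effect control, in both duplicate plates, meaning non-specific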
# HEK293 MPD ctr-1: counter-screen for TRPC6 inhibitors: effect in parental HEK293 cells; shares compounds with TRPC6 inhibitor; parental HEK293 membrane potential dye fluorescence; membrane potential signal change, % at 10 µM; 60% of 920 active; AID 2780;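 active means membrane potential signal shifting up or down by more than 3 SD of buffer-only wells, on both duplicate plates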
# HEK293 MPD ctr-2: counter-screen for TRPC6 modulators: effect in parental HEK293 cells; shares compounds with TRPC6 inhibitor; membrane potential dye fluorescence; membrane potential signal change, % at 10 µM; 51% of 2,400 active; AID 488924;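 active means membrane potential signal moves up or down beyond 5 SD from buffer-only wells, on both duplicate plates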
# HEK293 MPD ctr 2-2: second counter-screen for TRPC6 modulators: effect in parental HEK293 cells; shares compounds with TRPC6 inhibitor; inhibition, % at 10 µM; AID 488926; membrane potential dye fluorescence; after compound, maximal acetylcholine stimulation; 14% of 2,400 active;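 active means membrane potential signal drops by more than 5 SD from the mean control signal, in both duplicate plates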
# TRPC4 ctr mod: selectivity of TRPC6 modulators against mouse TRPC4 | shares compounds with TRPC6 inhibitor | HEK293 TRPC4/mu-opioid, membrane potential fluorescence | percent change from control (negative = decrease, positive = increase), % at 10 µM | 69% of 2,400 active;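 active means membrane potential signal moved up or down beyond 5 SD of buffer control wells, in both duplicate plates, actives on both sides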
# TRPC4/MOR inh 2: mouse TRPC4 off-target activity of TRPC6 modulators, second screen. HEK293 TRPC4/mu-opioid, membrane potential dye fluorescence; stimulated with maximal-effect DAMGO. AID 488928. shares compounds with TRPC6 inhibitor. inhibition, % at 10 µM. 55% of 2,400 active;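 active means drop in membrane potential signal beyond 5 SD of the control wells in both duplicate plates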;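 further: TRPC4 counter screen for TRPC6 hits run under conditions tuned for TRPC6 not TRPC4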
# TRPC6 inh conf: mouse TRPC6 inhibitor confirmation. shares compounds with TRPC6 inhibitor. HEK293-TRPC6, membrane potential dye, ACh-evoked depolarization. inhibition, % at 10 µM. 43% of 3,300 active. AID 488960;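 active means fluorescence ratio falls more than 5 SD below the full-stimulation control mean, in both duplicate runs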;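 further: integrated fluorescence ratio of peak minus minimum over baseline after agonist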
# TRPC6 act confirm: confirmation of mouse TRPC6 activators; 11% of 2,800 active; HEK293-TRPC6 membrane potential dye fluorescence, FDSS; shares compounds with TRPC6 inhibitor; AID 488961; activation, % at 10 µM;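 active means ratio signal rise beyond 5 SD above unstimulated control wells' mean, seen in both duplicate runs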
# Numbers stand for hits; 0 = inactive; - = no result given.
SMILES,TRPC4 PAM,TRPC6 inhibitor,TRPC6 act,TRPC4 inh,Platelet DG rel,TRPC4 act,HEK293 MPD ctr-2,HEK293 MPD ctr 2-2,TRPC4 ctr mod,TRPC4/MOR inh 2,TRPC6 inh conf,TRPC6 act confirm,others
CC1CCN(C(=O)c2cccc(S(=O)(=O)N3CCCCC3)c2)CC1,0,-8.29,13.4,0,0,0,107.5%,0,20.5%,0,73.0%,106.0%,
O=C1CCC(C(=O)OCC(=O)N2N=C3/C(=C/c4ccccc4)CCCC3C2c2ccccc2)N1 (stereo unspecified),0,0,0,0,0,0,-,-,-,-,-,-,
CCOC(=O)N1CCN(C(=O)COC(=O)CN(C)S(=O)(=O)c2ccc(NC(C)=O)cc2)CC1,0,0,0,0,0,0,-,-,-,-,-,-,
CN(CC(=O)Nc1ccc(Cl)c(C(F)(F)F)c1)C(=O)Cc1c[nH]c2ccccc12,0,-5.7,0,0,0,0,0,0,-11%,48%,58%,0,
Cc1ccc(NC2CCCN(C(=O)CCCN3CCCCC3=O)C2)cc1C (stereo unspecified),0,0,0,0,0,0,-,-,-,-,-,-,
CSc1nc2c(c(=O)[nH]c(=O)n2C)n1C/C=C(\C)Cl,0,0,0,0,0,0,-,-,-,-,-,-,
Cc1nn(-c2ccccc2)c(Cl)c1/C=N/NC(=O)c1ccn[nH]1,0,0,0,0,0,0,-,-,-,-,-,-,
O=C(C1CC1)N1CCc2cc(S(=O)(=O)NCc3ccccc3)ccc21,0,0,0,0,0,0,-,-,-,-,-,-,
Cc1ccc(C(=O)N(Cc2cccs2)C2CCS(=O)(=O)C2)cc1 (stereo unspecified),0,0,0,0,0,0,-,-,-,-,-,-,
CC(=O)c1cc(F)c(N2CCN(C(=O)COc3ccc(F)cc3)CC2)cc1C,0,-5.7,0,0,0,0,0,0,10%,0,0,0,
COc1cc(Br)cc2cc(C(=O)OC3CCN(C)CC3)c(=O)oc12,0,-12,0,0,0,0,-,-,-,-,0,0,TRPC4 sel inh 2=72%;TRPC4 spec=-25%;HEK293 MPD ctr 2-1=0;HEK293 MPD ctr-1=-472%
COc1ccc(OC)c(CN2CCC(C(=O)N(C)CCc3ccc(OC)c(OC)c3)CC2)c1,0,0,0,0,0,0,-,-,-,-,-,-,
COc1ccc(NC(=S)Nn2cnnc2)c(OC)c1,0,0,0,0,-,0,-,-,-,-,-,-,
CC(C)N1CCC(=NNC(=O)c2ccccc2[N+](=O)[O-])CC1,0,0,0,0,0,0,-,-,-,-,-,-,
O=C(Cn1c(-c2ccccc2)c[n+]2ccsc12)c1ccccc1,0,-5.3,0,-11,0,0,0,0,16%,58%,0,0,
CSc1nc(C(=O)N2CCCC(C(=O)c3ccc(Cl)cc3)C2)cs1 (stereo unspecified),0,-5.9,0,0,0,0,138%,0,33%,0,0,-,
C/C(=N\Nc1ncnc2sc(C)c(C)c12)c1ccccn1,15,0,17,0,0,0,316%,0,50%,0,0,75%,
O=c1c2ccccc2c(/C=N/NS(=O)(=O)c2ccccc2)c(O)n1-c1ccccn1,0,0,0,0,0,0,-,-,-,-,-,-,
COc1ccc(-c2csc(NC(=O)CCCc3nc4ccccc4c(=O)[nH]3)n2)cc1OC,0,-5.2,0,0,0,0,0,0,14%,0,0,-,
Cc1ccc(Nc2nc(NCCO)c3ccccc3n2)cc1C,0,-6.5,0,0,0,0,0,77%,-16%,86%,79%,0,
CC[n+]1c(/C=C/c2ccc(OC(C)=O)c(OC)c2)ccc2ccccc21,0,-7.6,0,0,0,0,-264%,124%,-45%,70%,77%,0,
CC1CCCN(C(=O)CSCC(=O)N=c2sc3ccccc3n2C)C1 (stereo unspecified),0,0,0,0,0,0,-,-,-,-,-,-,
CC(C)(C)n1nc(-c2ccc(F)cc2)c2c(N)ncnc21,0,0,0,0,0,0,-,-,-,-,-,-,
O=C(Cn1c(-c2ccccc2)c[n+]2ccsc12)c1ccc([N+](=O)[O-])cc1,0,-5.3,0,-7,0,50,-198%,0,35%,90%,0,0,
Cc1ccc(C23CC4CC(CC(CN)(C4)C2)C3)cc1,0,-7.5,0,0,0,0,-,-,-,-,0,0,TRPC4 sel inh 2=42%;TRPC4 spec=-11%;HEK293 MPD ctr 2-1=0;HEK293 MPD ctr-1=-176%
O=c1onc(-c2ccc(Cl)cc2)n1Cc1ccc(F)cc1,0,0,0,0,0,0,-,-,-,-,-,-,
Cc1c(C(=O)OCCN2CCCCC2)oc2ccccc12,0,-8.6,0,0,0,0,-,-,-,-,0,-,TRPC4 sel inh 2=0;TRPC4 spec=10%;HEK293 MPD ctr 2-1=0;HEK293 MPD ctr-1=15%
O=C(NCC(=O)N(c1ccccc1F)C(C(=O)NC1CCCC1)c1cccnc1)c1ccco1 (stereo unspecified),0,0,0,0,0,0,-,-,-,-,-,-,
Cc1cc([N+](=O)[O-])ccc1NC(=O)CSc1nncn1-c1ccccn1,0,-5.77,0,0,0,0,0,0,0,0,0,0,
